Experimental data as given in ChEMBL document CHEMBL2331471, “Vegfrecine, an inhibitor of VEGF receptor tyrosine kinases isolated from the culture broth of Streptomyces sp” (J Nat Prod, 2013).
The source made the active and inactive calls. The rule behind the calls is not given here.

Experiments:
[1] = target: Fibroblast growth factor receptor (Homo sapiens, UniProt P22607+P11362+P22455+P21802); experiment: Inhibition of FGFR (unknown origin) after 20 mins by scintillation counting; type: protein assay
[2] = tested on: NIH3T3; experiment: Cytotoxicity against mouse NIH/3T3 cells overexpressing Flt-1 (unknown origin) at 10 uM after 2 hrs; type: cell-based; conditions: nih3t3, 2 h
[3] = target: Epidermal growth factor receptor (Homo sapiens, UniProt P00533); experiment: Inhibition of EGFR (unknown origin) after 20 mins by scintillation counting
[4] = target: T1, Vascular endothelial growth factor receptor 1 (Homo sapiens, UniProt P17948); experiment: Inhibition of ligand-induced phosphorylation of Flt-1 (unknown origin) overexpressed in NIH-3T3 cells at 10 uM after 2 hrs by immunoblotting; type: cell-based; conditions: NIH3T3
Outline: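 Subconfluent NIH3T3-Flt-1 cells were serum-starved 16 h, exposed to samples for 2 h, then stimulated 5 min with 50 ng/mL recombinant human VEGF-A. Cells were lysed in HEPES/Triton buffer containing Na3VO4, PMSF and aprotinin. Lysates were immunoblotted with anti-phosphotyrosine, anti-Flt-1 and anti-actin antibodies.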

[5] = target: T1, Vascular endothelial growth factor receptor 1; experiment: Inhibition of GST-Flt1 kinase domain (unknown origin) expressed in baculovirus infected Sf9 cells after 20 mins by scintillation counting
[6] = tested on: NIH3T3; experiment: Cytotoxicity against mouse NIH/3T3 cells overexpressing KDR (unknown origin) after 48 hrs; type: cell-based; conditions: nih3t3, 48 h
Outline: (§1)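 MTT viability assay: NIH3T3-Flt-1 or NIH3T3-KDR cells, grown in DMEM with 10% FCS, glutamine and 200 μg/mL G418, were seeded at 3 × 10^3 cells/well with or without test samples and incubated 2 days. MTT was then added for 2 h, formazan dissolved overnight in 10% SDS, and absorbance read at 570 nm.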

[7] = target: Platelet-derived growth factor receptor alpha (Homo sapiens, UniProt P16234); experiment: Inhibition of PDGFR-alpha (unknown origin) after 20 mins by scintillation counting
[8] = target: Vascular endothelial growth factor receptor 2 (Homo sapiens, UniProt P35968)
[9] = tested on: NIH3T3; experiment: Cytotoxicity against mouse NIH/3T3 cells overexpressing Flt-1 (unknown origin) after 48 hrs; type: cell-based; conditions: nih3t3, 48 h; outline: as §1
[10] = target: Vascular endothelial growth factor receptor 3 (Homo sapiens, UniProt P35916); experiment: Inhibition of Flt4 (unknown origin) after 20 mins by scintillation counting
Outline: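 Radiometric filter-plate kinase assay for Flt-1, Flt-4 and PDGFR-α. Buffer: 20 mM Tris-HCl pH 7.4, 3 mM MnCl2, 3 mM MgCl2, 50 μg/mL poly GluTyr, 100 mM NaCl, Na3VO4, DTT, 0.5% BSA. Kinase (55 ng) plus compound in 2% DMSO buffer; reaction started with 4 μM ATP/32P-ATP solution. Ran 20 min at room temperature, stopped with 30% TCA, washed with 15% TCA, scintillation counted.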

[11] = target: Platelet-derived growth factor receptor beta (Homo sapiens, UniProt P09619); experiment: Inhibition of PDGFR-beta (unknown origin) after 20 mins by scintillation counting
Platelet-derived growth factor receptor beta, sequence (P09619 whole entry): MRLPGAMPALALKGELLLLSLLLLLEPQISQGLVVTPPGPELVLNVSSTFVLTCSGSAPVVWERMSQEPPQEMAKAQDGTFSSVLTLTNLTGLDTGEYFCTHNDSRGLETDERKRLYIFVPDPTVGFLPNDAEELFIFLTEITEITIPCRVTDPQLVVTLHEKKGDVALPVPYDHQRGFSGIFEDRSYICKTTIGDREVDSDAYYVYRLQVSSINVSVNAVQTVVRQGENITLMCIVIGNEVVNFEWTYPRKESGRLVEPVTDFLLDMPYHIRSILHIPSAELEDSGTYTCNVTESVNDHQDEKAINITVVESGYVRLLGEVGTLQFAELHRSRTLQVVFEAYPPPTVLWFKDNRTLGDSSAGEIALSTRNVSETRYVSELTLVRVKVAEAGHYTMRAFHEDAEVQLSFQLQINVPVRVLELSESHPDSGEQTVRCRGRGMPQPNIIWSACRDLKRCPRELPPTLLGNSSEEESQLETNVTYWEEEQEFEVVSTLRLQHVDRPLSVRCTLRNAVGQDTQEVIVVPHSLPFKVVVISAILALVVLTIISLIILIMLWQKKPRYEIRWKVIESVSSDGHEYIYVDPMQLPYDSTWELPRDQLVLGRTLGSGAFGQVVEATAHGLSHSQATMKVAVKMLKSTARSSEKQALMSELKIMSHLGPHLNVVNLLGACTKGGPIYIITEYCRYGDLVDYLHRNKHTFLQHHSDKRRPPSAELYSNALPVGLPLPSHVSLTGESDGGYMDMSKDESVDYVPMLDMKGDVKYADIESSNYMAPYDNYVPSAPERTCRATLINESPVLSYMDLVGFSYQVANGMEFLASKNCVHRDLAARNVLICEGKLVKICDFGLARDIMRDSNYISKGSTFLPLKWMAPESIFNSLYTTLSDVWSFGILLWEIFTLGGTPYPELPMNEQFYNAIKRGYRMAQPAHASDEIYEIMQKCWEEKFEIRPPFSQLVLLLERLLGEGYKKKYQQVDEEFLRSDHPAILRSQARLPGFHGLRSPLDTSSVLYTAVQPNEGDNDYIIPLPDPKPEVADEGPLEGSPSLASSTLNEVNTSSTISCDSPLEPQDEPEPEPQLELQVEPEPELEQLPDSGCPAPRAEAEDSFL

T1 sequence (P17948 whole entry): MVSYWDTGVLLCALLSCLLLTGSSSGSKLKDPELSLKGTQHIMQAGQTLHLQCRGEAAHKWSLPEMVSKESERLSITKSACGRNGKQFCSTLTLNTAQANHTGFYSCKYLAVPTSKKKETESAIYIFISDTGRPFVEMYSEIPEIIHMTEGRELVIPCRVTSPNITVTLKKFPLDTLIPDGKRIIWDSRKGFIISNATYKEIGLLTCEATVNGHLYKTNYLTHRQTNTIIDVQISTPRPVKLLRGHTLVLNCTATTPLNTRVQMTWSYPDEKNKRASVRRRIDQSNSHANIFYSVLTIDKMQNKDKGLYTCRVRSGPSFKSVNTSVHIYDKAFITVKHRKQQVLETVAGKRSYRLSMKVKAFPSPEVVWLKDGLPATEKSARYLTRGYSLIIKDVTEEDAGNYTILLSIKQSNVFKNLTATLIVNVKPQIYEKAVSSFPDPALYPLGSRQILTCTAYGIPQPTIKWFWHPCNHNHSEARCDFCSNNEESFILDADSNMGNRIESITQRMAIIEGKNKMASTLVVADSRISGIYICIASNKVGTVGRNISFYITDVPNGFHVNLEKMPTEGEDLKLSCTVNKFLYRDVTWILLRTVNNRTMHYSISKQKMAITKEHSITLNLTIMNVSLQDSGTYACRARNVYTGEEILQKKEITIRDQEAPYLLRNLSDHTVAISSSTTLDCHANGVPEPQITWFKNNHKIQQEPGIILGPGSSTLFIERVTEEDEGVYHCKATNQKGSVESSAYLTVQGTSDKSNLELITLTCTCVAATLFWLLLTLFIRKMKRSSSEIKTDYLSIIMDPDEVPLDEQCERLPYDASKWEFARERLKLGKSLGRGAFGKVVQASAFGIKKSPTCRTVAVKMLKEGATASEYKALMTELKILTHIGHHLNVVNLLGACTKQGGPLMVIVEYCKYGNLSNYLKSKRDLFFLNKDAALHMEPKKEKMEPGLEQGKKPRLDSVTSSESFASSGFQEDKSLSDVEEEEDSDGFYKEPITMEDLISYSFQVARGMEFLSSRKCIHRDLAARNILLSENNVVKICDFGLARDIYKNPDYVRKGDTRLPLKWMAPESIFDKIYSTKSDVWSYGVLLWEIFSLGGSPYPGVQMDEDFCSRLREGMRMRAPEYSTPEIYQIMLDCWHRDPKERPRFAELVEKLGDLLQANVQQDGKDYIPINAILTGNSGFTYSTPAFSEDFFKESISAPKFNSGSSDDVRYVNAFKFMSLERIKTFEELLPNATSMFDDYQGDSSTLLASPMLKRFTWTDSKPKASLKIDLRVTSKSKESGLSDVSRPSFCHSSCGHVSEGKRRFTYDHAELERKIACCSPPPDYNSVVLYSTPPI
Vascular endothelial growth factor receptor 3, sequence (P35916 whole entry): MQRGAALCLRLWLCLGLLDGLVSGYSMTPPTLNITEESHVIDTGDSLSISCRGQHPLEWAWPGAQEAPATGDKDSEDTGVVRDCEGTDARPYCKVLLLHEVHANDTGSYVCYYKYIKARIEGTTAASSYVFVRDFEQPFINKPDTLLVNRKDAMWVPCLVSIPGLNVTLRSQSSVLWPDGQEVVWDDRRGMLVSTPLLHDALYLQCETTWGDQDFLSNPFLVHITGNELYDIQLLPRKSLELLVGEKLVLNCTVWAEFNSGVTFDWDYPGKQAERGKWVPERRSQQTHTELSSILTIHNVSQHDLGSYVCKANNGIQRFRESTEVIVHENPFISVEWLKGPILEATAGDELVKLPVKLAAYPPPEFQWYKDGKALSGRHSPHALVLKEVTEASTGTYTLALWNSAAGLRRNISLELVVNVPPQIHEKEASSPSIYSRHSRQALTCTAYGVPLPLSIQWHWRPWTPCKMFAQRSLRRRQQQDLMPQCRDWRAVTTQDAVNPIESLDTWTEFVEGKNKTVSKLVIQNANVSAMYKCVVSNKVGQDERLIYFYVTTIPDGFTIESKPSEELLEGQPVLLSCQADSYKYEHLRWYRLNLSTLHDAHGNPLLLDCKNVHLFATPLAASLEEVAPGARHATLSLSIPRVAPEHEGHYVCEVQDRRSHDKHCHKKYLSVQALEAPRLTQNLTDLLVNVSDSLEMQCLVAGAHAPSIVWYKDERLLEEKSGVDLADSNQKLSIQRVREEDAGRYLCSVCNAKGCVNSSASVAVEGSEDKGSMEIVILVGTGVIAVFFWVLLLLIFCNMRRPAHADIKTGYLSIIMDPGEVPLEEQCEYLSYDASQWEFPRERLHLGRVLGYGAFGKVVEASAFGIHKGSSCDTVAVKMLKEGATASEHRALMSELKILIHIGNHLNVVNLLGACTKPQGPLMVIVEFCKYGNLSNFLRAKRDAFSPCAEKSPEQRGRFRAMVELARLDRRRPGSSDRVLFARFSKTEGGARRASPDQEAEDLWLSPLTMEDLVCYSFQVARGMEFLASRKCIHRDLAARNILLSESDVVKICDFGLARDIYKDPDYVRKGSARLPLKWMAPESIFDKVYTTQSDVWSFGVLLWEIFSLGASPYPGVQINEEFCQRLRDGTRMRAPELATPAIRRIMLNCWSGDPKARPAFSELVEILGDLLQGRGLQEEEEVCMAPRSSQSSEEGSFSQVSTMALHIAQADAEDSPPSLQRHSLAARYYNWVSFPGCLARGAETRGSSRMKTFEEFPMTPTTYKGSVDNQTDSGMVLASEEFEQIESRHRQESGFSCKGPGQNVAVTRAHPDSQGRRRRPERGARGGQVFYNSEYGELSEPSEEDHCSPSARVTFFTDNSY
Platelet-derived growth factor receptor alpha, sequence (P16234 whole entry): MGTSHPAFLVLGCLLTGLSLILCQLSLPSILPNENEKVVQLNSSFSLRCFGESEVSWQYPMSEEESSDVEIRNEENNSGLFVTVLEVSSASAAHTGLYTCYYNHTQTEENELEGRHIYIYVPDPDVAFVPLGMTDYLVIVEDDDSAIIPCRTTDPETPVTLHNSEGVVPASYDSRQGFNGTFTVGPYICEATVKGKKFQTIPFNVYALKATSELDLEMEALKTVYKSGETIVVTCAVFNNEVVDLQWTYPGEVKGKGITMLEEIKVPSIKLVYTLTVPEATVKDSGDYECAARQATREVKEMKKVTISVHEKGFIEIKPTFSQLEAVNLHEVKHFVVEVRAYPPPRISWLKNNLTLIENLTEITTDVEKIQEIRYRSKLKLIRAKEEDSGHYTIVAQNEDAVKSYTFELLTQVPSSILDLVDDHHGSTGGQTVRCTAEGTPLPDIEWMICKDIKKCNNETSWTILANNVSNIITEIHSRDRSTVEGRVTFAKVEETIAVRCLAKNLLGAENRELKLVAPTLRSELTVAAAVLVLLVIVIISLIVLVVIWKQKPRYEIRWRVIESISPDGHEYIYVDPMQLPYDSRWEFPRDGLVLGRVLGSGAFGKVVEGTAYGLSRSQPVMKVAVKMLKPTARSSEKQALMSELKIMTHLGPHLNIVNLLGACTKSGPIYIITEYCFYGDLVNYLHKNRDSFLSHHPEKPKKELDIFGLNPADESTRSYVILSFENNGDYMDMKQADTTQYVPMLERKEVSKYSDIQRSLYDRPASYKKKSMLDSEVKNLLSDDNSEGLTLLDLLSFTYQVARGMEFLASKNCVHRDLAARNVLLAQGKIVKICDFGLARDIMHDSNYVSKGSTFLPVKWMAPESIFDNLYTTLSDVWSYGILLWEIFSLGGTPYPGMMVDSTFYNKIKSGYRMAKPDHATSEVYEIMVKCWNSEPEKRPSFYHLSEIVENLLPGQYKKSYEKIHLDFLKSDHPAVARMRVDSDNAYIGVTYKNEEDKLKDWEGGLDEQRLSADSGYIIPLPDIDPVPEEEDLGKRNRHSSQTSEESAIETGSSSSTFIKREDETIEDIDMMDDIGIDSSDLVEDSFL

IC50 [1] | IC50 [3] | Activity [4] | IC50 [5] | IC50 [7] | IC50 [8] | IC50 [10] | IC50 [11] | Structure (SMILES) | Activity [2] | Activity [6] | Activity [9]
730 nM | 2600 nM | Active | 18 nM | 3200 nM | 11 nM | 1.8 nM | 480 nM | NC(=O)C1=C(N)C(=O)C=C(Nc2ccccc2O)C1=O [VEGFRECINE] | Non-toxic | 12 µM | 3 µM
 |  |  |  |  |  | 500 nM |  | Cc1cc(C)c(/C=C2\C(=O)Nc3ccccc32)[nH]1 [SEMAXANIB] |  |  | 
